This passage reports IC50, ED50 and Kb results from ChEMBL document CHEMBL1133430, “8-Methylureido-4,5-dihydro-4-oxo-10H-imidazo[1,2-a]indeno[1,2-e]pyrazines: highly potent in vivo AMPA antagonists” (Bioorg Med Chem Lett, 2000).

The target of one experiment is Glutamate NMDA receptor. As to the kind of experiment: In vitro affinity for N-methyl-D-aspartate glutamate receptor 1 using [3H]5,7-dichlorokynurenate([3H]-DCKA) as ligand. Format: protein-complex assay. A digest of the protocol:
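Competition binding on rat cerebral cortex membranes at the NMDA receptor glycine site. IC50 is the mean of at least three determinations, each using at least three test concentrations run in triplicate.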

The target of experiment [1] is Glutamate receptor ionotropic, AMPA (Rattus norvegicus, UniProt P19490+P19491+P19492+P19493). Nature of the experiment: The compound was tested for its affinity for Ionotropic glutamate receptor AMPA in in vitro binding assay on rat cortical membrane preparations using [3H]AMPA as ligand.
Experiment [2] deals with Mus musculus. As to the kind of experiment: Tested in vivo as the dose which protected 50% of the animals from a tonic convulsion (six male CDI mice/dose of compound) after intraperitoneal administration in MES test. Format: functional. A digest of the protocol: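 Maximal electroshock (MES) convulsions in male CD1 mice. Compound given ip in 1% Tween-80 in water, 30 min before challenge. Six mice per dose, at least three doses plus a vehicle-alone group. ED50 (mg/kg) is the dose protecting 50% of animals from tonic convulsion.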

The species named for another experiment is Rattus norvegicus. As to the kind of experiment: The compound was tested for its inhibition of currents generated by 50 uM Kainate in Xenopus oocytes injected with rat brain mRNA. In kind it is functional. A digest of the protocol: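 Xenopus oocytes injected with rat brain mRNA; AMPA receptor currents evoked by a submaximal kainate concentration, recorded electrophysiologically. Drug stocks in water or DMSO, diluted into recording medium. IC50 obtained by nonlinear least-squares fit to a sigmoidal equation.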

The subject of experiment [3] is Mus musculus. Nature of the experiment: Tested in vivo as the dose which protected 50% of the animals from a tonic convulsion (six male CDI mice/dose of compound) after intraperitoneal administration in DBA test. Format: functional. The essentials: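 Audiogenic seizure test in DBA/2 mice. Compound given ip in 1% Tween-80 in water, 30 min before the sound challenge. Six mice per dose, three doses plus a vehicle-treated group.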

For experiment [4], the system named is Mus musculus. As to the kind of experiment: Tested in vivo as the dose which protected 50% of the animals from a tonic convulsion (six male CDI mice/dose of compound) after intravenous administration in MES test. Format: functional. A digest of the protocol:
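Maximal electroshock (MES) convulsions in male CD1 mice. Compound given iv in saline, 5 min before challenge. Six mice per dose, at least three doses plus a vehicle-alone group. ED50 (mg/kg) is the dose protecting 50% of animals from tonic convulsion.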

Experiment [5] has as its system Mus musculus. Nature of the experiment: Tested in vivo as the dose which protected 50% of the animals from a tonic convulsion (six male CDI mice/dose of compound) after subcutaneous administration in MES test. In kind it is functional. The settings on record: sc. The essentials:
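Maximal electroshock (MES) convulsions in male CD1 mice. Compound given sc in 1% Tween-80 in water, 30 min before challenge. Six mice per dose, at least three doses plus a vehicle-alone group. ED50 (mg/kg) is the dose protecting 50% of animals from tonic convulsion.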

Where [6] appears, read: Mus musculus, ip, read-out: ED50.

What is called IC50 is the midpoint of a concentration-inhibition curve. Read a low IC50 as inhibition by little substance. For `Cc1ccc2c(c1)-c1nc(O)c3nccn3c1C2`, the IC50 against Glutamate NMDA receptor was 2100 nM; in experiment [1], over 100000 nM.
Taken in the same sequence, the figures for `O=C(Nc1ccccc1)Nc1ccc2c(c1)Cc1c-2nc(O)c2nccn12` were over 100000 nM and 620 nM.
Regarding `CC(=O)Nc1ccc2c(c1)Cc1c-2nc(O)c2nccn12`, the IC50 worked out at 10000 nM against Glutamate NMDA receptor and 3250 nM in experiment [1].
In the case of `Nc1ccc2c(c1)Cc1c-2nc(O)c2nccn12`, the IC50 is 22000 nM against Glutamate NMDA receptor and 5600 nM in experiment [1].
Consider `Cc1ccc2c(c1)Cc1c-2nc(O)c2nccn12`, for which the IC50 at Glutamate NMDA receptor is over 100000 nM; in experiment [1], 30000 nM.
`O=C(NCc1ccccc1)Nc1ccc2c(c1)Cc1c-2nc(O)c2nccn12`: the IC50 against Glutamate NMDA receptor is 100000 nM; in experiment [1], 110 nM.
Regarding `O=C(Nc1ccc2c(c1)Cc1c-2nc(O)c2nccn12)c1ccccc1`, the values for the IC50 (against Glutamate NMDA receptor; in experiment [1]) were over 100000 nM and 450 nM, respectively.
As to `CNC(=O)Nc1cccc2c1Cc1c-2nc(O)c2nccn12`, the IC50 on Glutamate NMDA receptor was determined as 2300 nM; in experiment [1], 300 nM.
As to `Oc1nc2c(n3ccnc13)Cc1c(Cl)cccc1-2`, the values for the half-maximal inhibitory concentration (IC50) (against Glutamate NMDA receptor; in experiment [1]) were 100000 nM and 17000 nM, respectively.
Taken in the same sequence, the figures for `Oc1nc2c(n3ccnc13)Cc1c(F)cccc1-2` were 100000 nM and 900 nM.
Regarding `CNC(=O)Nc1ccc2c(c1)Cc1c-2nc(O)c2nccn12`, the concentration for half-maximal inhibition (IC50) against Glutamate NMDA receptor turned out to be 100000 nM; in experiment [1], 18 nM.
Take `CCOC(=O)Nc1ccc2c(c1)Cc1c-2nc(O)c2nccn12`: the IC50 against Glutamate NMDA receptor stood at 8400 nM; in experiment [1] it was 670 nM.
Turning to `Oc1nc2c(n3ccnc13)Cc1ccc(F)cc1-2`, the IC50 was 1000 nM against Glutamate NMDA receptor and 970 nM in experiment [1].
Taken in the same sequence, the figures for `Oc1nc2c(n3ccnc13)Cc1cc(-n3ccnc3)ccc1-2` were over 100000 nM and 100000 nM.
Take `COc1ccc2c(c1)Cc1c-2nc(O)c2nccn12`: the results for the half-inhibitory concentration (IC50) (at Glutamate NMDA receptor; in experiment [1]) were 5300 nM and 3300 nM, respectively.
Consider `Oc1nc2c(n3ccnc13)Cc1cc(F)ccc1-2`, for which the IC50 is 7800 nM on Glutamate NMDA receptor and 250 nM in experiment [1].
As to `O=S(=O)(O)c1ccc2c(c1)Cc1c-2nc(O)c2nccn12`, the values for the IC50 (on Glutamate NMDA receptor; in experiment [1]) were over 100000 nM and 30000 nM, respectively.
As usually defined, the ED50 is the dose at which the effect has come halfway, by size or by number of responders. In the experiment on Mus musculus [2] (ip), `Oc1nc2c(n3ccnc13)Cc1ccccc1-2` returned a 50% effective dose (ED50) of 62 mg/kg. In the experiment filed under Rattus norvegicus (Rattus norvegicus), the Kb turned out to be 1.8 nM.
As to `CN(C)C(=O)Nc1ccc2c(c1)Cc1c-2nc(O)c2nccn12`, the figures for the IC50 (against Glutamate NMDA receptor; in experiment [1]) were 100000 nM and 37 nM, respectively.
As to `Oc1nc2c(n3ccnc13)Cc1cc(Br)ccc1-2`, the half-inhibitory concentration (IC50) against Glutamate NMDA receptor is over 100000 nM; in experiment [1], 2000 nM.
Consider `O=C(NCCc1ccccc1)Nc1ccc2c(c1)Cc1c-2nc(O)c2nccn12`, for which the 50% inhibitory concentration (IC50) on Glutamate NMDA receptor is over 100000 nM; in experiment [1], 130 nM.
For `CNC(=O)Nc1ccc2c(c1)/c(=C/C(=O)O)c1c2nc(O)c2nccn21`, the median effective dose (ED50) in the experiment with Mus musculus [3] (setting [6]) stood at 1.6 mg/kg; with Mus musculus [2] (setting [6]), 11 mg/kg; with Mus musculus [4] it was 5.6 mg/kg. Further, the results for the half-inhibitory concentration (IC50) (in the experiment listed under Rattus norvegicus (Rattus norvegicus); on Glutamate NMDA receptor; in experiment [1]) were 3 nM, 100000 nM and 19 nM, respectively.
With `Oc1nc2c(n3ccnc13)Cc1ccc(Cl)cc1-2`, the IC50 was determined as 180 nM on Glutamate NMDA receptor and 3000 nM in experiment [1].
In the case of `CCNC(=O)Nc1ccc2c(c1)Cc1c-2nc(O)c2nccn12`, the half-inhibitory concentration (IC50) against Glutamate NMDA receptor is 10000 nM; in experiment [1] it was 86 nM.
For `Oc1nc2c(n3ccnc13)Cc1cc(Cl)ccc1-2`, in that order: over 100000 nM and 16000 nM.
In the case of `NC(=O)Nc1ccc2c(c1)Cc1c-2nc(O)c2nccn12`, the IC50 at Glutamate NMDA receptor is over 100000 nM; in experiment [1], 1250 nM.
With `O=C(Cc1ccccc1)Nc1ccc2c(c1)Cc1c-2nc(O)c2nccn12`, the results for the IC50 (against Glutamate NMDA receptor; in experiment [1]) were 100000 nM and 180 nM, respectively.
Turning to `CNC(=O)Nc1ccc2c(c1)C(CC(=O)O)c1c-2nc(O)c2nccn12` (racemic), the ED50 in the experiment with Mus musculus [3] was found to be 0.6 mg/kg; in the experiment on Mus musculus [2], 1.8 mg/kg; with Mus musculus [4] it was 1 mg/kg; in the experiment on Mus musculus [5], 2 mg/kg. For the same compound, the results for the IC50 (in the experiment filed under Rattus norvegicus; against Glutamate NMDA receptor; in experiment [1]) were 20 nM, 14000 nM and 8 nM, respectively.
For the compound `CNC(=O)Nc1ccc2c(c1)C(CC(=O)O)c1c-2nc(O)c2nccn12` (single isomer, unassigned; (+)), the ED50 is 0.9 mg/kg with Mus musculus [3] and 1 mg/kg in the experiment on Mus musculus [2]. Further, the half-inhibitory concentration (IC50) turned out to be 2 nM in the experiment filed under Rattus norvegicus, 10000 nM against Glutamate NMDA receptor and 4 nM in experiment [1].
For `CNC(=O)Nc1ccc2c(c1)C(CC(=O)O)c1c-2nc(O)c2nccn12` (stereo in doubt; (-)-3), the ED50 with Mus musculus [3] worked out at 4.4 mg/kg; in the experiment with Mus musculus [2], 7 mg/kg. Also, the half-inhibitory concentration (IC50) in the experiment filed under Rattus norvegicus turned out to be 6.7 nM; in experiment [1] it was 39 nM.
Turning to `O=c1[nH]c2cc(-n3ccnc3)c([N+](=O)[O-])cc2[nH]c1=O` [YM-90K], the ED50 with Mus musculus [3] (ip) is 15 mg/kg; in the experiment with Mus musculus [2] (ip), 12 mg/kg; in the experiment on Mus musculus [4], 12 mg/kg. For the same compound, the IC50 in the experiment listed under Rattus norvegicus (Rattus norvegicus) was determined as 260 nM.
